Assay results reported in ChEMBL document CHEMBL4041550, “Structure-Activity Relationship Study of QL47: A Broad-Spectrum Antiviral Agent” (ACS Med Chem Lett, 2017).

Key:
dengue virus type 2 [1] = assay: Antiviral activity against Dengue virus serotype 2 strain New Guinea C infected in HuH7 cells measured at 24 hrs post infection by focus forming assay; assay type: functional; conditions: Thailand/NGS-C/1944, Huh-7, 24 h
Outline: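 Huh7 cells infected with DENV2, then treated with a range of compound concentrations. Viral yield measured 24 h later by titration of infectious particles in supernatants; in parallel, cell viability measured. IC90 (1-log10 reduction in infectious progeny) and CC50 derived by non-linear regression. Mean ± SD of experimental duplicates, n ≥ 2 repeats.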

[2] = Cytotoxicity against human HuH7 cells measured after 24 hrs by CellTiter-Glo luminescent cell viability assay; assay type: cell-based, Huh-7
Outline: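 DENV2-infected Huh7 cells treated across a concentration range; cell viability read 24 h later. CC50 (50% cytotoxicity) derived by non-linear regression; mean ± SD of experimental duplicates, n ≥ 2 repeats.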

dengue virus type 2 [3] = assay: Antiviral activity against Dengue virus serotype 2 replicon harboring GVD mutant infected in HuH7 cells assessed as reduction in viral RNA translation at 10 uM measured at 6 hrs post infection by luciferase reporter gene assay relative to control; assay type: functional; parameters: scale not given: the % may be the effect or the level left
Outline: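 Huh7 cells transfected with in vitro-transcribed nonreplicative DENV2(GVD) reporter replicon RNA, then treated immediately with compound at 2 or 10 μM. Intracellular firefly luciferase activity read 6 h post-transfection as a measure of RNA translation and expressed relative to DMSO-treated samples. Mean ± SD of experimental duplicates, n = 3 repeats.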

dengue virus type 2 [4] = assay: Antiviral activity against Dengue virus serotype 2 strain New Guinea C infected in HuH7 cells assessed as reduction in log-fold change by measuring focus forming unit at 2 uM measured at 24 hrs post infection by focus forming assay relative to control; assay type: functional, Thailand/NGS-C/1944
Outline: (§1)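 DENV2-infected Huh7 cells treated with compound at 2 or 10 μM. Infectious virus secreted into culture supernatants at 24 h post-infection/treatment was titred by focus-forming assay. Result expressed as log-fold change relative to DMSO treatment.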

dengue virus type 2 [5] = assay: Antiviral activity against Dengue virus serotype 2 strain New Guinea C infected in HuH7 cells assessed as reduction in log-fold change by measuring focus forming unit at 10 uM measured at 24 hrs post infection by focus forming assay relative to control; assay type: functional, Thailand/NGS-C/1944; outline: as §1
[6] = target: Epithelial discoidin domain-containing receptor 1 (Homo sapiens, UniProt Q08345); assay: Inhibition of GST-tagged human DDR1 catalytic domain (440 to 876 residues) expressed in baculovirus expression system by LanthaScreen assay
Epithelial discoidin domain-containing receptor 1, sequence (Q08345 whole entry, the tested form may be a part): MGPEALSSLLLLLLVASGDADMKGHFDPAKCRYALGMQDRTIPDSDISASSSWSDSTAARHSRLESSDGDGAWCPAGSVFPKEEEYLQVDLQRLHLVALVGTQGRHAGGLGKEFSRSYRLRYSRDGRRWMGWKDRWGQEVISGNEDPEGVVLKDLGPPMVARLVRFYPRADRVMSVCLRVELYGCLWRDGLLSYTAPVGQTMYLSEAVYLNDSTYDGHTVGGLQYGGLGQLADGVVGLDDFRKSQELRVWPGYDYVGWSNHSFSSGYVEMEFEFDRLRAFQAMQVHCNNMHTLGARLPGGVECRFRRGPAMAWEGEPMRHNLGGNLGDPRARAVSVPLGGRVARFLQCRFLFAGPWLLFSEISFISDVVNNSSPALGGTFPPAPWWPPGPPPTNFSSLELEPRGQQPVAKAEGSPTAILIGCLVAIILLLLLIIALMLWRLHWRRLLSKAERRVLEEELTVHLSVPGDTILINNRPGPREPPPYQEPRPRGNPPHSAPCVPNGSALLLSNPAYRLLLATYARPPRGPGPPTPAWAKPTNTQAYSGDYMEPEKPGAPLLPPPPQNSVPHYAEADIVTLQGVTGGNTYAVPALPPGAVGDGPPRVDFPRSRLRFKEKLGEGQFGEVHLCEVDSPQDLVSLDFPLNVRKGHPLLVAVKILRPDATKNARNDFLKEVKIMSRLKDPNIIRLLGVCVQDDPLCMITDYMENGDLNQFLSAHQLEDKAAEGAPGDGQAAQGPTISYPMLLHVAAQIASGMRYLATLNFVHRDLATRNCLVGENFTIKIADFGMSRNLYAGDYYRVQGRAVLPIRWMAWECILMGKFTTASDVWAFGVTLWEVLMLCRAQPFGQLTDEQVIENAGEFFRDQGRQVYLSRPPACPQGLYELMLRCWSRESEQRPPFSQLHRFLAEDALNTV
Outline: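 IC50 against DDR1 and DDR2 determined with LanthaScreen binding assays.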

[7] = target: Serine/threonine-protein kinase pim-2 (Homo sapiens, UniProt Q9P1W9); assay: Inhibition of recombinant full length GST-tagged human PIM2 expressed in baculovirus expression system by Z'-Lyte assay
Serine/threonine-protein kinase pim-2, sequence (Q9P1W9 whole entry): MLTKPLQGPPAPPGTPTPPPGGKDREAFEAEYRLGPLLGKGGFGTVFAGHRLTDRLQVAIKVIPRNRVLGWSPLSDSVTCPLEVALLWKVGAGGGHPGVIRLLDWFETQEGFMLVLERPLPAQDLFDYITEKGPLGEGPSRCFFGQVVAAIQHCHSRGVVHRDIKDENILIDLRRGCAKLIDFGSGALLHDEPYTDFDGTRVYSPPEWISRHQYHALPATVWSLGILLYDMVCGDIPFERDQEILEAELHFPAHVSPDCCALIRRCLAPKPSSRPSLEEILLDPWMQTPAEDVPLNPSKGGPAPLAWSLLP
Outline: (§2)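 IC50 against PIM1, PIM2, BTK and BMX determined with Z′-Lyte kinase activity assays.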

[8] = target: T1, Cytoplasmic tyrosine-protein kinase BMX (Homo sapiens, UniProt P51813); assay: Inhibition of recombinant full length His-tagged human BMX cytoplasmic domain expressed in baculovirus expression system by Z'-Lyte assay; outline: as §2
T1 sequence (P51813 whole entry): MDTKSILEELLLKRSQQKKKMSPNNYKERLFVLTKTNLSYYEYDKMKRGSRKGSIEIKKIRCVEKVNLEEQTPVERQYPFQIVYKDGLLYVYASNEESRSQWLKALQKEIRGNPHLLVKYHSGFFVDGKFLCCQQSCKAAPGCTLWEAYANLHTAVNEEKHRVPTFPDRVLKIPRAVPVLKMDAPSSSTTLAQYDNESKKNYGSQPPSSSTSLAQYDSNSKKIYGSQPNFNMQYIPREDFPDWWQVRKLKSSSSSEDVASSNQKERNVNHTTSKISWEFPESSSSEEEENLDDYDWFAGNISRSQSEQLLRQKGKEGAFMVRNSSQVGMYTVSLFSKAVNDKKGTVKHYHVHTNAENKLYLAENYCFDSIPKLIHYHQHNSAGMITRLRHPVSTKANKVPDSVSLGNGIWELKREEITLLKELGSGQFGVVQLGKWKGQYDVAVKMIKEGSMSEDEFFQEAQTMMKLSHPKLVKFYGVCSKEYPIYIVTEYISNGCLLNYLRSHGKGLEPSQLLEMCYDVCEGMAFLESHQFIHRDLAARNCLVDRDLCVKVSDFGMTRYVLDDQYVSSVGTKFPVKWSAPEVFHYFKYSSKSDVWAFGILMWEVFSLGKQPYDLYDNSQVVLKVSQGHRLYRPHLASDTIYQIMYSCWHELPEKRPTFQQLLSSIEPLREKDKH

[9] = target: Tyrosine-protein kinase BTK (Homo sapiens, UniProt Q06187); assay: Inhibition of recombinant full length His-tagged human BTK cytoplasmic domain expressed in baculovirus expression system by Z'-Lyte assay; outline: as §2
Tyrosine-protein kinase BTK, sequence (Q06187 whole entry, the tested form may be a part): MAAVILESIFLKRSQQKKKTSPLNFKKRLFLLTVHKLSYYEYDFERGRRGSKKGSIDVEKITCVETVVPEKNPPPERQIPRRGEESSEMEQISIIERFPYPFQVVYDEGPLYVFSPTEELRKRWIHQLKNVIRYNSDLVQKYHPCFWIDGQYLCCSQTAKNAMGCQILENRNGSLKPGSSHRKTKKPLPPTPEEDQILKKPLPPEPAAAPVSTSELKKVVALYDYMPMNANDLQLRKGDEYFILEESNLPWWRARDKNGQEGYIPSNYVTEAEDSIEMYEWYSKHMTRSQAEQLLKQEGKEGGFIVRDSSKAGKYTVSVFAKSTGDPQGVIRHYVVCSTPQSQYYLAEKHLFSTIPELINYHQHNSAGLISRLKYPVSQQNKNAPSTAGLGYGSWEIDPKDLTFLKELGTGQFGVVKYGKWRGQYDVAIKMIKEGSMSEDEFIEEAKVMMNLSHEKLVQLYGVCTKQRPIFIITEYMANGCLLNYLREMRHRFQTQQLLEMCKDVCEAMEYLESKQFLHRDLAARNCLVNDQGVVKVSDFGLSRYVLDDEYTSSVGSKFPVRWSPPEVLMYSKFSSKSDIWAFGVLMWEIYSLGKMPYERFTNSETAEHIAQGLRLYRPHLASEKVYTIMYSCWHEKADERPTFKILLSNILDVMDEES

[10] = Selectivity index, ratio of CC50 for cytotoxicity against human HuH7 to IC90 for antiviral activity against Dengue virus serotype 2 strain New Guinea C infected in HuH7 cells
Outline: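 Huh7 cells infected with DENV2, then treated across a concentration range. At 24 h, cell viability was measured, and secreted infectious virus was titrated by focus-forming assay. CC50 (50% cytotoxicity) and IC90 (1-log10 reduction in infectious progeny) were fitted by non-linear regression. Experimental duplicates, n ≥ 2 repeats.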

[11] = Half life in Swiss albino mouse at 2 mg/kg, iv by LC/MS/MS method; assay type: ADME, organism-based; conditions: in vivo
Outline: (§3)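 Mouse pharmacokinetics after intravenous, oral or intraperitoneal dosing; plasma parameters derived were T1/2, Tmax, Cmax, AUClast, AUCinf, clearance, Vss and oral bioavailability F.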

[12] = Tmax in Swiss albino mouse at 10 mg/kg, po by LC/MS/MS method; assay type: ADME, organism-based; conditions: in vivo; outline: as §3
[13] = Tmax in Swiss albino mouse at 10 mg/kg, ip by LC/MS/MS method; assay type: ADME, organism-based; conditions: in vivo; outline: as §3
[14] = Tmax in Swiss albino mouse at 50 mg/kg, ip by LC/MS/MS method; assay type: ADME, organism-based; conditions: in vivo; outline: as §3
[15] = Cmax in Swiss albino mouse at 2 mg/kg, iv by LC/MS/MS method; assay type: ADME, organism-based; parameters: dose 2 mg/kg, route intravenous; conditions: in vivo; outline: as §3
[16] = Cmax in Swiss albino mouse at 10 mg/kg, ip by LC/MS/MS method; assay type: ADME, organism-based; parameters: dose 10 mg/kg, route intraperitoneal; conditions: in vivo; outline: as §3
[17] = Cmax in Swiss albino mouse at 50 mg/kg, ip by LC/MS/MS method; assay type: ADME, organism-based; parameters: dose 50 mg/kg, route intraperitoneal; conditions: in vivo; outline: as §3
[18] = AUClast in Swiss albino mouse at 2 mg/kg, iv by LC/MS/MS method; assay type: ADME, organism-based; parameters: dose 2 mg/kg, route intravenous, time 0 - last; conditions: in vivo
[19] = AUClast in Swiss albino mouse at 10 mg/kg, ip by LC/MS/MS method; assay type: ADME, organism-based; parameters: dose 10 mg/kg, route intraperitoneal, time 0 - last; conditions: in vivo
[20] = AUClast in Swiss albino mouse at 50 mg/kg, ip by LC/MS/MS method; assay type: ADME, organism-based; parameters: dose 50 mg/kg, route intraperitoneal, time 0 - last; conditions: in vivo
[21] = AUC (infinity) in Swiss albino mouse at 10 mg/kg, po by LC/MS/MS method; assay type: ADME, organism-based; parameters: dose 10 mg/kg, route oral, time infinity; conditions: in vivo
[22] = AUC (infinity) in Swiss albino mouse at 10 mg/kg, ip by LC/MS/MS method; assay type: ADME, organism-based; parameters: dose 10 mg/kg, route intraperitoneal, time infinity; conditions: in vivo
[23] = Clearance in Swiss albino mouse at 2 mg/kg, iv by LC/MS/MS method; assay type: ADME, organism-based; conditions: in vivo; outline: as §3
[24] = Volume of distribution at steady state in Swiss albino mouse at 2 mg/kg, iv by LC/MS/MS method; assay type: ADME, organism-based; conditions: in vivo, read-out: Vdss; outline: as §3
[25] = Oral bioavailability in Swiss albino mouse at 10 mg/kg by LC/MS/MS method; assay type: ADME, organism-based; conditions: in vivo; outline: as §3

In the case of `Cc1ccc(-n2c(=O)ccc3ccc4ccc(-c5cnn(C)c5)cc4c32)cc1NC(=O)/C=C/CN(C)C`, the IC90 (dengue virus type 2 [1]) is reported as 555 nM, the CC50 at 24 h [2] is reported as 12000 to 20000 nM and the Activity (dengue virus type 2 [3]) is reported as 95%. The Activity (dengue virus type 2 [4]) was 4 log10FFU/ml, the Activity (dengue virus type 2 [5]) was 4 log10FFU/ml and the IC50 [6] was 5020 nM. The IC50 [7] was > 10000 nM, the IC50 [8] was 2420 nM and the IC50 [9] was 911 nM. The “Selectivity Index” value [10] was 35, the half-life [11] was 64.2 min and the Tmax [12] was 60 min. It also gave a Tmax [13] of 15 min, a Tmax [14] of 4.8 min and a Cmax [15] of 462 ng/mL. For the same compound, the Cmax [16] was 787 ng/mL, the Cmax [17] was 4510 ng/mL and the AUC(0-t) [18] was 161 ng·h/mL. For the same compound, the AUC(0-t) [19] was 1110 ng·h/mL, the AUC(0-t) [20] was 8220 ng·h/mL and the AUC(0-inf) [21] was 118 ng·h/mL. It also gave an AUC(0-inf) [22] of 1210 ng·h/mL, a clearance [23] of 199 mL/min/kg and a Vd [24] of 9.58 L/kg. It also gave a bioavailability [25] of 12%.
